According to ChEMBL document CHEMBL5634162, “Cyclohexylalanine-Containing α-Helical Amphipathic Peptide Targets Cardiolipin, Rescuing Mitochondrial Dysfunction in Kidney Injury” (J Med Chem, 2024):
The source made the active and inactive calls. Where a SMILES comes first, the peptide text is derived from it. Bridges are numbered along the chain shown (N, C = ends). Roman numbers before positions name the chains, in order. [ ]: non-standard residue; d: D form. The star is where a group is joined. 5TAMRA = CN(C)c1ccc2c(c1)Oc1cc(N(C)C)ccc1C21OC(=O)c2cc(C(=O)*)ccc21; Cha = N[C@@H](CC1CCCCC1)C(=O)O

Tests used:
Epithelial cell [1] = assay: Reversal of H2O2-induced mitochondrial dysfunction in human tubular epithelial cells assessed as increase in ECAR level measured for 40 to 60 mins by Seahorse assay; assay type: functional, cell-based; details: dose 10-50 nM, time 40-60 min
In short: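 hTECs were exposed to H2O2 with peptide at 10 or 50 nM (n = 6 per group), then run on a Seahorse XFe96. OCR was read after sequential 2 μM oligomycin, 1 μM FCCP, and 0.5 μM rotenone/antimycin A. ECAR was read after 10 mM glucose, 1 μM oligomycin and 50 mM 2-DG. Glycolytic proton efflux rate was taken as glycoATP production rate.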

[2] = Drug uptake in human HeLa cells at 100 nM incubated for 3 hrs in presence of M-beta-CD by FACS analysis; assay type: ADME, cell-based; details: 0.1 µM
In short: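 HeLa cells pretreated 30 min with the endocytosis inhibitor (methyl-β-cyclodextrin for cholesterol depletion), then given 100 nM TAMRA-labelled peptide for 3 h and analysed by FACS.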

Epithelial cell [3] = assay: Inhibition of H2O2-induced apoptosis in human tubular epithelial cells at 10 to 100 nM by Annexin V-FITC/PI staining based flow cytometry; assay type: functional; details: dose 10-100 nM
In short: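 hTECs exposed to H2O2 0.5 mM; annexin V-FITC/propidium iodide staining 15 min at room temperature in the dark, apoptosis and necrosis percentages by flow cytometry.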

Epithelial cell [4] = assay: Induction of antimycin A-reduced ATP production in human tubular epithelial cells at 10 to 20 nM incubated for 3 hrs followed by antimycin A addition by fluorescene based analysis; assay type: functional; details: dose 10-20 nM
Mus musculus [5] = assay: Protection against […] C57BL/6 mouse model assessed as reduction in cast formation at 1 mg/kg, ip administered thrice a week prior to induction of bilateral ischemia-reperfusion injury measured after 6 days by IHC analysis; assay type: functional, organism-based; details: time 6.0 day
[6] = Drug uptake in CCCP-damaged mitochondria of human HeLa cells at 100 nM incubated for 3 hrs by MitoTracker probe based assay; assay type: ADME; details: 0.1 µM
In short: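 HeLa cells given TAMRA-labelled peptide 100 nM for 3 h with MitoTracker staining; mitochondria damaged with 20 μM CCCP (30 min) or by CCCP during time-lapse confocal imaging. Red/green Pearson r calculated.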

[7] = Drug localization in lysosomes of human HeLa cells at 100 nM incubated for 3 hrs by NAO probe based analysis; assay type: ADME, subcellular, Lysosome; details: 0.1 µM
In short: (§1)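 HeLa cells given TAMRA-labelled peptide 100 nM for 3 h and cardiolipin stained with NAO (100 nM, 1 h), with or without 20 μM CCCP for 30 min; LysoTracker 50 nM. Confocal images, Pearson r from five independent images (63×) per condition.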

[8] = Drug localization in cytosol of human HeLa cells at 100 nM incubated for 3 hrs in presence of CCCP by NAO probe based analysis; assay type: ADME, subcellular; details: 0.1 µM; in short: as §1
Mus musculus [9] = assay: Protection against colistin-induced nephrotoxicity in C57BL/6 mouse model assessed as appearance of compact cristae in mitochondria of kidney at 1 mg/kg, ip administered once every other day measured after 7 days by TEM analysis; assay type: functional, organism-based; details: time 7.0 day
In short: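 Male C57BL/6 mice, 7 weeks, given colistin 20 mg/kg sc daily for 7 days with peptide 1 mg/kg ip once every other day, n = 5 per group; kidney mitochondria examined by TEM.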

Mus musculus [10] = assay: Protection against […] C57BL/6 mouse model assessed as increase in ATP6 mRNA level at 1 mg/kg, ip administered thrice a week prior to induction of bilateral ischemia-reperfusion injury measured after 6 days by qPCR analysis; assay type: functional, organism-based; details: time 6.0 day
Mus musculus [11] = assay: Protection against colistin-induced nephrotoxicity in C57BL/6 mouse model assessed as reduction in blood BUN level at 1 mg/kg, ip administered once every other day measured upto 7 days; assay type: functional, organism-based; details: time <= 7.0 day
In short: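 Male C57BL/6 mice, 7 weeks: colistin 20 mg/kg sc daily for 7 days, peptide 1 mg/kg ip every other day, n = 5 per group. BUN by autoanalyzer and creatinine by modified Jaffe reaction after 7 days; mean ± SEM.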

[12] = Drug localization in mitochondria of human HeLa cells at EC50 incubated for 3 hrs by fluorescence based assay; assay type: ADME
Mus musculus [13] = assay: Protection against colistin-induced nephrotoxicity in C57BL/6 mouse model assessed as reduction in tubular dilation at 1 mg/kg, ip administered once every other day measured after 7 days by […] analysis; assay type: functional, organism-based; details: time 7.0 day
In short: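 Seven-week-old male C57BL/6 mice got colistin 20 mg/kg SC daily for 7 days plus peptide 1 mg/kg intraperitoneally every other day; groups of n = 5 (control, colistin, colistin + peptide). Kidneys were taken at day 7. Cytochrome C was detected by immunohistochemistry (citrate antigen retrieval, HRP-polymer detection, hematoxylin counterstain). Sections were also stained with PAS and Masson's trichrome to score histologic damage and fibrosis.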

Mus musculus [14] = assay: Protection against colistin-induced nephrotoxicity in C57BL/6 mouse model assessed as increase in SOD-1 level at 1 mg/kg, ip administered once every other day measured after 7 days by IHC analysis; assay type: functional, organism-based; details: time 7.0 day
In short: (§2)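 Male C57BL/6 mice, 7 weeks: colistin 20 mg/kg sc daily for 7 days, peptide 1 mg/kg ip once every other day, n = 5 per group. Day-7 kidney sections, citrate antigen retrieval, immunohistochemistry with HRP polymer secondary and hematoxylin counterstain; PAS and Masson's trichrome for damage.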

Mus musculus [15] = assay: Protection against […] C57BL/6 mouse model assessed as reduction in serum creatinine level at 1 mg/kg, ip administered thrice a week prior to induction of bilateral ischemia-reperfusion injury measured after 6 days; assay type: functional, organism-based; details: time 6.0 day
Epithelial cell [16] = assay: Inhibition of H2O2-induced intracellular ROS level in human tubular epithelial cells at 20 to 60 nM pretreated for 3 hrs followed by H2O2 addition measured after 30 mins by H2DCFDA staining based analysis; assay type: functional; details: dose 20-60 nM
In short: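 hTECs seeded, 24 h later given peptide 3 h, then H2O2 1 mM for 30 min; H2DCFDA 25 μM for 30 min, washed, read in HBSS on plate reader at 37 °C (Ex/Em 485/535 nm).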

[17] = Toxicity in C57BL/6 mouse model of colistin-induced nephrotoxicity assessed as animal survival at 1 mg/kg, ip administered once every other day measured for 7 days; assay type: organism-based; details: in vivo, 168 h, time 7 day
In short: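 Male C57BL/6 mice got colistin 20 mg/kg SC daily for 7 days, with peptide 1 mg/kg intraperitoneally every other day; groups of n = 5. Survival was tracked by Kaplan–Meier and compared by log-rank (Mantel–Cox) test.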

[18] = Drug uptake in mitochondria of human HeLa cells transfected with Drp1-eGFP at 100 nM incubated for 3 hrs by confocal microscopy; assay type: ADME; details: 0.1 µM
Mus musculus [19] = assay: Protection against colistin-induced nephrotoxicity in C57BL/6 mouse model assessed as reduction in P-21 level at 1 mg/kg, ip administered once every other day measured after 7 days by IHC analysis; assay type: functional, organism-based; details: time 7.0 day; in short: as §2
Epithelial cell [20] = assay: Reversal of H2O2-induced p16 mRNA level in human tubular epithelial cells at 10 to 100 nM by qPCR analysis; assay type: functional, cell-based; details: dose 10-100 nM
Epithelial cell [21] = assay: Induction of H2O2-reduced mitochondrial membrane potential in human tubular epithelial cells at 20 to 60 nM pretreated for 3 hrs followed by H2O2 addition measured after 30 mins by fluorescence based analysis; assay type: functional; details: dose 20-60 nM
In short: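 hTECs given peptide 3 h then H2O2 1 mM for 30 min; TMRE 600 nM for 15 min, washed, HBSS, plate reader at 37 °C (Ex/Em 525/575 nm).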

CC(=O)N[C@@H](CC1CCCCC1)C(=O)N[C@H]1CSSC[C@@H](C(=O)N[C@@H](CCCNC(=N)N)C(N)=O)NC(=O)[C@H](CC2CCCCC2)NC(=O)[C@H](CCCNC(=N)N)NC(=O)[C@H](CCCNC(=N)N)NC(=O)[C@H](CC2CCCCC2)NC(=O)[C@H](CC(C)C)NC(=O)[C@H](CCCNC(=N)N)NC(=O)[C@@H](NC(=O)[C@H](CC2CCCCC2)NC(=O)c2ccc3c(c2)C(=O)OC32c3ccc(N(C)C)cc3Oc3cc(N(C)C)ccc32)CSSC[C@@H](C(=O)N[C@@H](CCCNC(=N)N)C(N)=O)NC(=O)[C@H](CC2CCCCC2)NC(=O)[C@H](CCCNC(=N)N)NC(=O)[C@H](CCCNC(=N)N)NC(=O)[C@H](CC2CCCCC2)NC(=O)[C@H](CC(C)C)NC(=O)[C@H](CCCNC(=N)N)NC1=O (I: Ac-[Cha]CRL[Cha]RR[Cha]CR-NH2 / II: 5TAMRA-[Cha]CRL[Cha]RR[Cha]CR-NH2; disulfide I:2-II:9, I:9-II:2)
Not Active: Drug uptake [2]
Active: Drug uptake [6] | Drug uptake [7] | Drug uptake [8] | Drug uptake [18]
active: Activity (Epithelial cell [1]) Dose-Dependent Effect | inhibition (Epithelial cell [3]) | Activity (Epithelial cell [4]) | Activity (Mus musculus [5]) | Activity (Mus musculus [9]) | Activity (Mus musculus [10]) | Activity (Mus musculus [11]) | Activity (Mus musculus [13]) | Activity (Mus musculus [14]) | Activity (Mus musculus [15]) | inhibition (Epithelial cell [16]) | Activity (Mus musculus [19]) | Activity (Epithelial cell [20]) | Activity (Epithelial cell [21])
53%: Drug uptake [12]
Non-Toxic: Activity [17]
